Results reported in ChEMBL document CHEMBL1148191, “2-Hydroxymethyl-3,4-dihydroxy-6-methyl-pyrrolidine (6-deoxy-DMDP), an alkaloid beta-mannosidase inhibitor from seeds of Angylocalyx pynaertii” (J Nat Prod, 1993).
Calls of active or inactive are those of the source. No cut-off for these calls is given here.

Tests used:
Canavalia ensiformis = test: Inhibition of jack beans alpha-mannosidase
In short: (§1)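 Commercial arylglycosidases, with α-L-fucosidase from bovine kidney. Activity was measured colorimetrically as p-nitrophenol released from the matching p-nitrophenyl glycoside substrate.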

Saccharomyces cerevisiae = test: Inhibition of yeast alpha-glucosidase; in short: as §1
Prunus dulcis = test: Inhibition of almonds beta-glucosidase; in short: as §1
Aspergillus niger = test: Inhibition of Aspergillus niger alpha-galactosidase; in short: as §1
[1] = target: T1, Beta-mannosidase A (Aspergillus niger) (UniProt Q9UUZ3); test: Inhibition of Aspergillus niger beta-mannosidase at 380 uM
T1 sequence (whole entry): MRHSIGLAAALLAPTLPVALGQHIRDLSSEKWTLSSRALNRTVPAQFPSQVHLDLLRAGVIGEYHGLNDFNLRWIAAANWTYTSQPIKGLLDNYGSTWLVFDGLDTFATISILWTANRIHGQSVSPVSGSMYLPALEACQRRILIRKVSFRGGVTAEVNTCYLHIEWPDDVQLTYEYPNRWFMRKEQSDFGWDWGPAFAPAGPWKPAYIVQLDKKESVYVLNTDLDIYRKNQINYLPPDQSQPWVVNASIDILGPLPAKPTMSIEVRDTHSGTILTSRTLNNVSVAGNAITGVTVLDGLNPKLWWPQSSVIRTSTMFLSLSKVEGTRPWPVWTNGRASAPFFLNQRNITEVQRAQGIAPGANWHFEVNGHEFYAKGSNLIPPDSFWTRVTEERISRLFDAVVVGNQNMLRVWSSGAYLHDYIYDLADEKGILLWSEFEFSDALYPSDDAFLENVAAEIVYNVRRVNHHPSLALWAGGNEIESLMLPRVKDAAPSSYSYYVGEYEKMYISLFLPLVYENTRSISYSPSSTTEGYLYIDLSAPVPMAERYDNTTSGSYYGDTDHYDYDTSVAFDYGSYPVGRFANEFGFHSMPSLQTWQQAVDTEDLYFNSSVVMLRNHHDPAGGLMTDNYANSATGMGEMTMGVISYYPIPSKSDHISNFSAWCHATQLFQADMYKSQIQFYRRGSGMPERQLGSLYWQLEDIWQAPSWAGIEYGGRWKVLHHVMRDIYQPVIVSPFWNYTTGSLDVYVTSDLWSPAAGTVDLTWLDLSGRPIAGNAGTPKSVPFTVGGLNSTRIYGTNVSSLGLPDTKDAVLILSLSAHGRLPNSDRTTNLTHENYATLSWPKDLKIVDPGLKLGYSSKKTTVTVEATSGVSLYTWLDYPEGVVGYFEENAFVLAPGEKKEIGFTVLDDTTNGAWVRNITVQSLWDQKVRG
In short: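 β-Mannosidase was purified from Aspergillus niger. Activity was read colorimetrically as p-nitrophenol release from the p-nitrophenyl glycoside substrate, expressed relative to untreated enzyme over a range of inhibitor concentrations. Kinetics were analysed by Lineweaver-Burk plot.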

[2] = target: T2, Beta-galactosidase (Bos taurus) (UniProt Q58D55); test: Inhibition of bovine liver beta-galactosidase; in short: as §1
T2 sequence (whole entry): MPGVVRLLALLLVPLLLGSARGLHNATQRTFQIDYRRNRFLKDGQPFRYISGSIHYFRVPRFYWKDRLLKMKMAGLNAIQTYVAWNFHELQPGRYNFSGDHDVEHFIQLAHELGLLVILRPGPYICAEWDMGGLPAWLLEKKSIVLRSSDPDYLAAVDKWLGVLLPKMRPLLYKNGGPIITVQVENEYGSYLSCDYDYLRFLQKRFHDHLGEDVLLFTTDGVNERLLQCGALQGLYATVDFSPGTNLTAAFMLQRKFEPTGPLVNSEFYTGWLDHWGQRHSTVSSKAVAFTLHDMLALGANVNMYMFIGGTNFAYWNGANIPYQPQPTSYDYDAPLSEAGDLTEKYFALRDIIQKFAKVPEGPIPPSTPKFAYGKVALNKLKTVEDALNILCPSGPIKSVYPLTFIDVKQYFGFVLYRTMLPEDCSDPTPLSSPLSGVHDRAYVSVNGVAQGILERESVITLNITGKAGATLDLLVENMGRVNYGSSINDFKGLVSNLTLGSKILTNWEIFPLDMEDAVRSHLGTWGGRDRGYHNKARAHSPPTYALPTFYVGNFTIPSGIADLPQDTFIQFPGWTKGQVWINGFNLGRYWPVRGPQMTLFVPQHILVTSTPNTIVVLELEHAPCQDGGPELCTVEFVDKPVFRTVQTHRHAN

[3] = target: T3, Exo-1,4-beta-xylosidase xlnD (Aspergillus niger) (UniProt O00089); test: Inhibition of Aspergillus niger beta-xylosidase; in short: as §1
T3 sequence (whole entry): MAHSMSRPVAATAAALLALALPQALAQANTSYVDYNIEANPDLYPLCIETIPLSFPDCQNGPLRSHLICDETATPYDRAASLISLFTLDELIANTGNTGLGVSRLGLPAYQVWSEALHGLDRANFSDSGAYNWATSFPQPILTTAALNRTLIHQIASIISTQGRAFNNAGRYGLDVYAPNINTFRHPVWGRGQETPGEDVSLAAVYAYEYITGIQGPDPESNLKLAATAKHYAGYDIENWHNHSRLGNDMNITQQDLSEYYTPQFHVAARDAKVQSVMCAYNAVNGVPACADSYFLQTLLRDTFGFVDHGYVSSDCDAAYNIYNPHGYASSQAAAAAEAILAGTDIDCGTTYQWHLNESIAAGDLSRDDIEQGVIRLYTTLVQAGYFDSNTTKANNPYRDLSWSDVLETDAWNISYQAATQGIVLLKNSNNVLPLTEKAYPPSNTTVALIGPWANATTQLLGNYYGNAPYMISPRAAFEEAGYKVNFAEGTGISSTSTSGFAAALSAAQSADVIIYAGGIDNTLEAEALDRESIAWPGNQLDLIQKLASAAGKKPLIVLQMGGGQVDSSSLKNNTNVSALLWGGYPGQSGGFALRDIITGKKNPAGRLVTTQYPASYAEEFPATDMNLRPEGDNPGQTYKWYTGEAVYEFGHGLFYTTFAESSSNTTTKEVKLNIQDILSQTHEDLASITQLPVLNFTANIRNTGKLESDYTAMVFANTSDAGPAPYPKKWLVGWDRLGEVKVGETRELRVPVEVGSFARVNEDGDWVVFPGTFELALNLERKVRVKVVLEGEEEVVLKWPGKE

OC[C@H]1NC[C@@H](O)[C@@H](O)[C@@H]1O
Activity (Canavalia ensiformis): Active

C[C@H]1N[C@H](CO)[C@@H](O)[C@@H]1O
Activity (Saccharomyces cerevisiae): inactive | Activity (Prunus dulcis): inactive | Activity (Aspergillus niger): inactive | Activity (Canavalia ensiformis): inactive | inhibition [1]: 50% | Activity [2]: Active | Activity [3]: inactive

O[C@H]1[C@H]2[C@H](O)CCCN2C[C@H]1O
Activity (Canavalia ensiformis): Active

OC[C@H]1N[C@H](CO)[C@@H](O)[C@@H]1O
Activity (Saccharomyces cerevisiae): Active | Activity (Prunus dulcis): Active

OC[C@H]1NC[C@@H](O)[C@@H]1O
Activity (Saccharomyces cerevisiae): Active | Activity (Prunus dulcis): Active
